Source: ChEMBL document CHEMBL1144684, “Evaluation of a series of naphthamides as potent, orally active vascular endothelial growth factor receptor-2 tyrosine kinase inhibitors” (J Med Chem, 2008)
pIC50: −log10 of the molar value.

Columns and labels:
HUVEC = experiment: Selectivity of IC50 for VEGF-induced proliferation over IC50 for bFGF-induced proliferation of HUVEC; assay type: functional, Homo sapiens
Procedure, shortened: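 HUVECs were seeded at 3000 cells/well in DMEM/10% FBS with pen/strep and cultured for 22 h. They were preincubated 2 h with serially diluted compound, then stimulated with 50 ng/mL VEGF or 20 ng/mL bFGF for 72 h at 37 °C, 5% CO2. Cells were washed, frozen at -70 °C and stained with CyQuant. IC50s came from a four-parameter logistic fit, averaged over ≥2 experiments; the VEGF IC50 was compared against the bFGF IC50.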

[1] = Volume of distribution at steady state in cynomolgus monkey at 0.5 mg/kg, iv; assay type: ADME, organism-based, Macaca fascicularis; parameters: dose 0.5 mg/kg, route intravenous; settings: in vivo, read-out: Vdss
Procedure, shortened: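 Intravenous dosing of male/unspecified animals per species; vehicles: mouse 2 mg/kg in Peg 400, dog 0.5 mg/kg in DMSO, cynomolgus monkey 0.5 mg/kg in propylene glycol. Parameters from plasma concentration–time data by noncompartmental analysis.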

[2] = biological target: Tyrosine-protein kinase ABL1 (Homo sapiens, UniProt P00519)
Chain of Tyrosine-protein kinase ABL1 (P00519 whole entry): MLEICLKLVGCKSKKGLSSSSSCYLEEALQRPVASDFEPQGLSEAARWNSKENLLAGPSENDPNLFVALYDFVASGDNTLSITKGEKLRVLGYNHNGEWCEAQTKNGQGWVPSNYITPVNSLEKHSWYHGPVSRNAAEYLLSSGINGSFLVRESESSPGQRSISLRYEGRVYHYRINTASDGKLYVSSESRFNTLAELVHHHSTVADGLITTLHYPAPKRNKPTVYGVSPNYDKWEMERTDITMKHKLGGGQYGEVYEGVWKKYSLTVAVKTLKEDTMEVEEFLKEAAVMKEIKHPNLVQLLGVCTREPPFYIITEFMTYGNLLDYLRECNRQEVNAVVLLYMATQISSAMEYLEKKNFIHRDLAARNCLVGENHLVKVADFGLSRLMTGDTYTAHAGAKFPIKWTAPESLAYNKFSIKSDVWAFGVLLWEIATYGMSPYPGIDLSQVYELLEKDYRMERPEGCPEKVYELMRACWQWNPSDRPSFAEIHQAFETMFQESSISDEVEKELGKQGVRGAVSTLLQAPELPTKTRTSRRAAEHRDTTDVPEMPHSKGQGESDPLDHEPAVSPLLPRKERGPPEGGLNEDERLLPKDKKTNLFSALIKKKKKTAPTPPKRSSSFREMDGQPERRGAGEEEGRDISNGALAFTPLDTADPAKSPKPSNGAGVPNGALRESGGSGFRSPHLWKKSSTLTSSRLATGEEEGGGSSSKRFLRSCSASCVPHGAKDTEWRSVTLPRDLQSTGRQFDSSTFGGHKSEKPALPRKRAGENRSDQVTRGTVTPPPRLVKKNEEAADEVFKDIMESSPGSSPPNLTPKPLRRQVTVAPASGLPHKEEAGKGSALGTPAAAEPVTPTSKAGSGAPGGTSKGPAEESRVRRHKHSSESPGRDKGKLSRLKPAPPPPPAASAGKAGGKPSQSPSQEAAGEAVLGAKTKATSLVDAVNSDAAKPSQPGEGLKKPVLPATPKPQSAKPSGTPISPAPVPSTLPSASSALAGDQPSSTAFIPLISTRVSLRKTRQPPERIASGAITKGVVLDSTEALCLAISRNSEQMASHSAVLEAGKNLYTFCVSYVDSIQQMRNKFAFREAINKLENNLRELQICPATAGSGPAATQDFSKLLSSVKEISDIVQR

[3] = Aqueous solubility in 0.01 N Hcl; assay type: physicochemical
[4] = AUC (0 to infinity) in Sprague-Dawley rat at 2 mg/kg, po; assay type: ADME, organism-based; parameters: time infinity, dose 2 mg/kg, route oral; settings: plasma
Procedure, shortened: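 Male Sprague–Dawley rats dosed iv via femoral vein as DMSO solution (1 or 0.5 mg/kg) or po by gavage as OraPlus suspension (pH 2.0–2.2 with methanesulfonic acid; 10 or 2 mg/kg). Serial jugular blood over 12–24 h; plasma acetonitrile precipitation, LC-MS/MS (MRM) with internal standard; noncompartmental parameters.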

[5] = Cmax in dog at 0.5 mg/kg, po; assay type: ADME, organism-based, Canis lupus familiaris; parameters: dose 0.5 mg/kg, route oral; settings: in vivo
Procedure, shortened: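 Compound given iv and po as single doses; vehicles: mouse iv PEG 400, po OraPlus; dog iv DMSO, po 1% Tween-80/2% HPMC/97% water; cynomolgus iv propylene glycol, po suspension.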

COc1cc2nccc(Oc3ccc4c(C(N)=O)cccc4c3)c2cc1OC
Selectivity ratio (HUVEC): >100 | Vd [1]: 6.82 L/kg | pIC50 [2]: 6.96 | solubility [3]: > 200 µg/mL | AUC(0-inf) [4]: 8450 ng·h/mL | Cmax [5]: 464 ng/mL
